The results in this text go back to ChEMBL document CHEMBL2380310, “Discovery of 7-oxopyrazolo[1,5-a]pyrimidine-6-carboxamides as potent and selective CB(2) cannabinoid receptor inverse agonists” (J Med Chem, 2013).

Molecules are shown by their SMILES. pKi: −log10 of the molar value. Some results are limits rather than exact numbers.

In assay [1] the target is Cannabinoid receptor 1 (Rattus norvegicus, UniProt P20272). Description: Displacement of [3H]CP-55940 from Sprague-Dawley rat brain CB1 receptor after 90 mins by scintillation counting analysis. An outline of the steps:
(§1)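 Competition with [³H]CP-55,940 (1.0 nM stated in rat CB₁ section; 0.5 nM in general protocol) against 1 nM–10 μM compound, 90 min at 30 °C. GF/C filtration, scintillation counting. Ki via Cheng-Prusoff; mean SEM, n = 4.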
Background: Loss of bound radioactivity is the signal in a displacement assay; it reports binding, not function.

The species named for assay [2] is Homo sapiens. As to the kind of experiment: Selectivity index, ratio of Ki for human CB1 receptor to Ki for human CB2 receptor.
The target in assay [3] is T1, Cannabinoid receptor 1 (Homo sapiens, UniProt P21554). As to the kind of experiment: Displacement of [3H]CP-55940 from human CB1 receptor expressed in CHO cell membrane at > 10 uM after 90 mins by scintillation counting analysis. The class given is cell membranes. The method in brief:
(§2)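 Membranes from CHO cells stably expressing human CB₁ (G418-maintained), suspended in 50 mM Tris-HCl, 0.5% BSA, 5 mM MgCl₂, 2.5 mM EDTA, pH 7.4. Displacement of 0.5 nM [³H]CP-55,940 by 1 nM–10 μM compound, 90 min, 30 °C. Filtration on GF/C, scintillation counting. Cheng-Prusoff Ki, LIGAND fitting; mean SEM, n = 4.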

Assay [4] addresses T2, Cannabinoid receptor 2 (Homo sapiens, UniProt P34972). Description: Inverse agonist activity at human CB2 receptor expressed in CHO cell membrane assessed as increase in forskolin-stimulated cAMP production at 10 uM by scintillation counting analysis relative to WIN55212-2. The method in brief:
(§3)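 Whole hCB₂ CHO cells (1 × 10⁶/assay) in HEPES-buffered saline with glucose, pH 7.4, preincubated 10 min at 37 °C with 0.5 mM Ro 20-1724. Compound at 1 or 10 μM with 1 μM forskolin. Stopped with cold 6% TCA, ether-extracted; cAMP measured by [³H]cAMP competition binding with adrenal binding protein. Expressed as % increase versus WIN 55,212-2 (set −100%); n = 4.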
(In general: Changes in cAMP serve as a functional read-out for many G protein-coupled receptors.)

For assay [5], the target named is T3, Cannabinoid receptor 2 (Rattus norvegicus, UniProt Q9QZN9).
T3 sequence (Q9QZN9 whole entry): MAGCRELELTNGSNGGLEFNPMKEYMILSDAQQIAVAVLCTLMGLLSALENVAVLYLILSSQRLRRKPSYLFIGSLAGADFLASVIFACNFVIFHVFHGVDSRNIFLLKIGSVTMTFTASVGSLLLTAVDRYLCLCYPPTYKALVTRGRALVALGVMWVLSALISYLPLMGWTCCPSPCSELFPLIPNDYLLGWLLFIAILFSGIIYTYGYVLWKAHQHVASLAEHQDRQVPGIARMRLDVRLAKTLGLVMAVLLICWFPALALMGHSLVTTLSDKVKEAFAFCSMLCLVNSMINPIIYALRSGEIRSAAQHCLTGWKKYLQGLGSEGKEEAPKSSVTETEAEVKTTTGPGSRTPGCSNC
Description: Displacement of [3H]CP-55940 from Sprague-Dawley rat spleen CB2 receptor after 60 mins by scintillation counting analysis. The method in brief: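 Competed against 0.5 nM [³H]CP-55,940 using 1 nM–10 μM compound for 60 min at 30 °C. Bound ligand collected on GF/C filters and counted. Ki from IC50 by Cheng-Prusoff; mean SEM of n = 4.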

The target in assay [6] is T2, Cannabinoid receptor 2. As to the kind of experiment: Inverse agonist activity at human CB2 receptor expressed in CHO cell membrane assessed as increase in forskolin-stimulated cAMP production at 1 uM by scintillation counting analysis relative to WIN55212-2. The method in brief:
as §3

Assay [7] deals with Cannabinoid receptor 1 (Rattus norvegicus) (UniProt P20272). As to the kind of experiment: Displacement of [3H]CP-55940 from Sprague-Dawley rat brain CB1 receptor at > 10 uM after 90 mins by scintillation counting analysis. An outline of the steps:
as §1

The target in assay [8] is T2, Cannabinoid receptor 2. Description: Displacement of [3H]CP-55940 from human CB2 receptor expressed in CHO cell membrane after 60 mins by scintillation counting analysis. The class given is cell membranes. An outline of the steps: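 Human CB₂-expressing CHO cell membranes in 50 mM Tris-HCl, 0.5% BSA, 5 mM MgCl₂, 1 mM EDTA, pH 7.4. Binding of 0.5 nM [³H]CP-55,940 competed with 1 nM–10 μM compound for 60 min at 30 °C, then GF/C filtration and scintillation counting. Ki by Cheng-Prusoff from IC50; mean SEM of n = 4.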

Assay [9] has as its target T1, Cannabinoid receptor 1. Description: Displacement of [3H]CP-55940 from human CB1 receptor expressed in CHO cell membrane after 90 mins by scintillation counting analysis. The format is cell membranes. The method in brief: as §2

Sequence of Cannabinoid receptor 1 (Rattus norvegicus) (P20272 whole entry): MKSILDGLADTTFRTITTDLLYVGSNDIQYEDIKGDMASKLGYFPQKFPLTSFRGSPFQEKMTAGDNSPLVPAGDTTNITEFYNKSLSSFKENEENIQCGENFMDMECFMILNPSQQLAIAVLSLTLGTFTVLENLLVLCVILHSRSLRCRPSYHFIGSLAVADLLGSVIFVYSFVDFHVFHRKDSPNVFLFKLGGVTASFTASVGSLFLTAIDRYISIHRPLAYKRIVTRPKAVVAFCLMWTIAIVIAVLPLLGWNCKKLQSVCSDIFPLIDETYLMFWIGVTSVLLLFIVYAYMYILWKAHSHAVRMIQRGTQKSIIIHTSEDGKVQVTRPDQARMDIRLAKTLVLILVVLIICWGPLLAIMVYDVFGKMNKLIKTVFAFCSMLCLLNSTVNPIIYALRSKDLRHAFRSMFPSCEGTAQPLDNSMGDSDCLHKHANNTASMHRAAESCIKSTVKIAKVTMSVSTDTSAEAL
Sequence of Cannabinoid receptor 1 (Rattus norvegicus, UniProt P20272) (P20272 whole entry): as above
T1 sequence (P21554 whole entry): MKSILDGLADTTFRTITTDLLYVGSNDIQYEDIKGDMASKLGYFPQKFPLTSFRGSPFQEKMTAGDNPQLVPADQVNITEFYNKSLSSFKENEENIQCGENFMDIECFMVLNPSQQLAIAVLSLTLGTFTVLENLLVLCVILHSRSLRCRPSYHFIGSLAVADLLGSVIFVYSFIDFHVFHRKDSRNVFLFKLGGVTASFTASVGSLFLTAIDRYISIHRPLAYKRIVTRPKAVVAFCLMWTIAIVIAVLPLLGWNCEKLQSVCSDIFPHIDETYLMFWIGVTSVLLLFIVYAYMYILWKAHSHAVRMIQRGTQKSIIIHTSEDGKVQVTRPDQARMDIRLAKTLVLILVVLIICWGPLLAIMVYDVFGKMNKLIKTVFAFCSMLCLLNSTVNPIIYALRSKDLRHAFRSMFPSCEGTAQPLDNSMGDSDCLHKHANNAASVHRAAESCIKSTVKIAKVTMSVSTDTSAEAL
T2 sequence (P34972 whole entry): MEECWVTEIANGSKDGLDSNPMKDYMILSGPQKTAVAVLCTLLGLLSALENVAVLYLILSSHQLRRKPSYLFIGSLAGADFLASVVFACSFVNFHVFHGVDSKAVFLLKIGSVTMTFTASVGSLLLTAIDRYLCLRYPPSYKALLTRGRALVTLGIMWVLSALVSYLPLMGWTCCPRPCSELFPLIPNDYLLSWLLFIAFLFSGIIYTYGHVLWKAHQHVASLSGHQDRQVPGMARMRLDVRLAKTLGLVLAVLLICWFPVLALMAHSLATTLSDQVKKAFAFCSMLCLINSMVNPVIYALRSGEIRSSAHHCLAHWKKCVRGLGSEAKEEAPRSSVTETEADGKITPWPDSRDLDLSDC

Usually pKi stands for −log10 of the Ki, conventionally taken in molar units. A lower pKi goes with a large Ki. In the case of `CCCCCn1cc(C(=O)NC23CC4CC(CC(C4)C2)C3)c(=O)n2nc(-c3cc(C)cs3)cc12`, the pKi in assay [1] is under 5.00; in [5], 7.74; in assay [8], 7.82; in [9], under 5.00. Besides, in assay [2], the Ratio Ki was over 666. The Activity in [3] was 13%; in assay [4], 97%; in [6], 71%; in assay [7], 15%.
As to `CCCCCn1cc(C(=O)NC2CCCCC2)c(=O)n2nc(C(C)(C)C)cc12`, the pKi is 6.14 in assay [1], 7.85 in assay [5], 7.91 in assay [8] and 6.17 in [9]. Besides, the Ratio Ki in assay [2] amounted to 55. The Activity in assay [4] was 115%; in assay [6], 85%.
Turning to `CCCCCn1cc(C(=O)NC2CCCCC2)c(=O)n2nc(CC)cc12`, the pKi in assay [1] is 6.32; in assay [5] it was 7.94; in assay [8], 7.98; in assay [9], 6.38. Moreover, in [2], the Ratio Ki stood at 40. The Activity is 146% in [4] and 121% in [6].
As for `CCCCCn1cc(C(=O)NCc2ccccc2)c(=O)n2nc(C)cc12`, the pKi in assay [1] was 5.43; in assay [5] it was 6.37; in assay [8], 6.45; in assay [9], 5.48. Also, the Ratio Ki in [2] was found to be 9.2. Further, the Activity in [4] is 52%; in [6], 38%.
For the compound `CCCCCn1cc(C(=O)NC2CCC(C)CC2)c(=O)n2nc(C)cc12` (centres undefined), the pKi in assay [1] was 5.59; in assay [5], 6.92; in assay [8] it was 6.97; in assay [9], 5.61. Also, in assay [2], the Ratio Ki was 23. For the same compound, the Activity is 67% in assay [4] and 48% in assay [6].
Regarding `CCCCCn1cc(C(=O)NC2CCCCCC2)c(=O)n2nc(-c3ccc(C)cc3)cc12`, the pKi in assay [1] is under 5.00; in [5] it was 7.88; in assay [8] it was 7.99; in assay [9], under 5.00. The Ratio Ki in assay [2] is over 970. Moreover, the Activity in [3] turned out to be 39%; in assay [4] it was 107%; in [6], 81%; in assay [7] it was 49%.
Consider `CCCCCn1cc(C(=O)NC2CCCCCC2)c(=O)n2nc(CC)cc12`, for which the pKi is 6.66 in assay [1], 8.25 in assay [5], 8.28 in assay [8] and 6.70 in assay [9]. In addition, the Ratio Ki in assay [2] is 38. Besides, the Activity in assay [4] was determined as 159%; in [6], 137%.
In the case of `CCCCCn1cc(C(=O)NC2CCCCC2)c(=O)n2nc(-c3ccccc3C)cc12`, the pKi in [1] is under 5.00; in [5], 7.32; in assay [8] it was 7.40; in assay [9] it was under 5.00. In assay [2], the Ratio Ki was over 250. In addition, the Activity is 16% in [3], 94% in assay [4], 73% in assay [6] and 30% in assay [7].
`CCCCCn1cc(C(=O)NC2CCCCC2)c(=O)n2nc(-c3ccccc3)cc12`: the pKi in [1] was 6.12; in [5], 7.30; in assay [8], 7.38; in assay [9] it was 6.15. Besides, the Ratio Ki in assay [2] was determined as 17. Further, the Activity was 123% in [4] and 92% in [6].
Turning to `CCCCCn1cc(C(=O)NC2CCCCCC2)c(=O)n2nc(-c3ccccc3Cl)cc12`, the pKi is under 5.00 in assay [1], 7.91 in [5], 7.99 in assay [8] and under 5.00 in assay [9]. In addition, the Ratio Ki in assay [2] is over 970. The Activity in assay [3] turned out to be 35%; in [4], 69%; in assay [6] it was 53%; in [7], 42%.
Regarding `CCCCCn1cc(C(=O)NC2CCCCCC2)c(=O)n2nc(-c3ccc(Cl)cc3Cl)cc12`, the pKi in [1] is under 5.00; in [5], 7.40; in [8] it was 7.43; in [9], under 5.00. Moreover, the Ratio Ki in assay [2] is over 270. The Activity was 39% in assay [3], 77% in [4], 61% in assay [6] and 49% in assay [7].
For the compound `CCCCCn1cc(C(=O)NC23CC4CC(CC(C4)C2)C3)c(=O)n2nc(-c3c(Cl)cccc3Cl)cc12`, the pKi in [1] is under 5.00; in [5] it was 6.96; in assay [8], 7.01; in [9] it was under 5.00. Also, the Ratio Ki in assay [2] is over 102. Moreover, the Activity in [3] stood at 21%; in assay [4], 62%; in assay [6], 38%; in assay [7], 18%.
In the case of `CCCCCn1cc(C(=O)NC23CC4CC(CC(C4)C2)C3)c(=O)n2nc(-c3ccccc3C)cc12`, the pKi in assay [1] is under 5.00; in assay [5] it was 8.49; in [8], 8.54; in assay [9], under 5.00. Also, in assay [2], the Ratio Ki was over 3500. In addition, the Activity in assay [3] was 22%; in assay [4] it was 184%; in assay [6], 155%; in [7], 30%.
For `CCCCCn1cc(C(=O)NC23CC4CC(CC(C4)C2)C3)c(=O)n2nc(-c3ccoc3)cc12`, the pKi was under 5.00 in [1], 7.91 in assay [5], 8.00 in [8] and under 5.00 in [9]. Also, in assay [2], the Ratio Ki is over 990. The Activity was determined as 19% in assay [3], 92% in assay [4], 56% in [6] and 17% in assay [7].
Consider `CCCCCn1cc(C(=O)NC2CCCCCC2)c(=O)n2nc(C)cc12`, for which the pKi was 6.19 in assay [1], 7.91 in assay [5], 7.99 in assay [8] and 6.28 in [9]. Also, the Ratio Ki in [2] was 51. Further, the Activity in assay [4] stood at 63%; in assay [6] it was 44%.
On to `CCCCCn1cc(C(=O)NC23CC4CC(CC(C4)C2)C3)c(=O)n2nc(C(C)(C)C)cc12`, for which the pKi in assay [1] was 6.17; in assay [5], 8.26; in [8], 8.31; in assay [9] it was 6.21. The Ratio Ki in assay [2] turned out to be 124. In addition, the results for the Activity in assay [4] and in assay [6] were 189% and 114%, respectively.
Consider `CCCCCn1cc(C(=O)NC2CCCCCC2)c(=O)n2nc(-c3ccccc3)cc12`, for which the pKi in assay [1] is 6.05; in assay [5], 7.46; in assay [8], 7.51; in assay [9] it was 6.08. Further, the Ratio Ki in assay [2] is 27. For the same compound, the Activity is 134% in assay [4] and 103% in assay [6].
`CCCCCn1cc(C(=O)NC2CCCCC2)c(=O)n2nc(C)cc12`: the pKi in assay [1] was 5.80; in [5], 7.59; in assay [8], 7.66; in assay [9] it was 5.89. In addition, in assay [2], the Ratio Ki stood at 58. Besides, the Activity in assay [4] amounted to 54%; in [6], 42%.
Regarding `CCCCCn1cc(C(=O)NC23CC4CC(CC(C4)C2)C3)c(=O)n2nc(C)cc12`, the pKi in assay [1] was 5.84; in assay [5], 7.82; in assay [8], 7.90; in assay [9], 5.95. The Ratio Ki in assay [2] stood at 88. Besides, the Activity turned out to be 75% in assay [4] and 56% in assay [6].
